The target in one experiment is Vasopressin V2 receptor (Rattus norvegicus, UniProt Q00788). Kind of experiment: Displacement of [3H]-AVP from its AVP-V2 receptor binding site in rat kidney. The gist of the method: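 Radioligand competition with [3H]AVP on plasma membrane preparations, rat liver for V1a and rat kidney for V2. Assays run in duplicate. Reported intraassay variation is under 3% and interassay variation under 20%.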
For orientation: In a radioligand displacement assay an active substance lowers the binding of a labelled ligand.

A further experiment deals with Vasopressin V1a receptor (Rattus norvegicus, UniProt P30560). Kind of experiment: Displacement of [3H]AVP from AVP-V1a receptor binding site in rat liver. A digest of the protocol: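 Radioligand competition with [3H]AVP on plasma membrane preparations, rat liver for V1a and rat kidney for V2. […] Assays run in duplicate. Reported intraassay variation is under 3% and interassay variation under 20%.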

These results are taken from ChEMBL document CHEMBL1129629, “Orally active, nonpeptide vasopressin V2 receptor antagonists: a novel series of 1-[4-(benzoylamino)benzoyl]-2,3,4,5-tetrahydro-1H-benzazepines and related compounds” (J Med Chem, 1996).

Some results are limits rather than exact numbers.

Vasopressin V1a receptor, sequence (P30560 whole entry): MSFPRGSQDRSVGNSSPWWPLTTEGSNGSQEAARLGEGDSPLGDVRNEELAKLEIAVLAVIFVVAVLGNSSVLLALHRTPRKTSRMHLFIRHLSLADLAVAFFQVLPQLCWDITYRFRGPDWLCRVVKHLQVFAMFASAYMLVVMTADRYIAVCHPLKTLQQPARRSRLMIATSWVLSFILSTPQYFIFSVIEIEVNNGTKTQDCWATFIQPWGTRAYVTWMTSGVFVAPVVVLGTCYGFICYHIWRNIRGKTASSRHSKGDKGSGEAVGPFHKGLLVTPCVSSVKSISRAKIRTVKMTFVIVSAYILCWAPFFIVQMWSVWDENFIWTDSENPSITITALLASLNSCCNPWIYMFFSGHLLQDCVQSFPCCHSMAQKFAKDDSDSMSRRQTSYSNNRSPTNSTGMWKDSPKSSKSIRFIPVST
Vasopressin V2 receptor, sequence (Q00788 whole entry): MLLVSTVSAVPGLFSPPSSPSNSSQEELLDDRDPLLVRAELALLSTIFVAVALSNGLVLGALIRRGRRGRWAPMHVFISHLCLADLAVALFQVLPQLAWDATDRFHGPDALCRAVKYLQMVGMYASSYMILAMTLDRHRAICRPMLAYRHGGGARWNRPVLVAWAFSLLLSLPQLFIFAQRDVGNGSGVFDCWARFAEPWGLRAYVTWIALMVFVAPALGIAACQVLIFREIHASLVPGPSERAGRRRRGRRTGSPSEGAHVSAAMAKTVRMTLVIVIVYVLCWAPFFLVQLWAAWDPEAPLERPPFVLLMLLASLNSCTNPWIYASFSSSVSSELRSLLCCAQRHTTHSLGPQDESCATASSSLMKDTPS

As usually defined, the IC50 is the midpoint of a concentration-inhibition curve. A higher IC50 goes with weaker potency in that assay. With `CCCC(=O)Nc1ccc(C(=O)N2CCCc3ccccc32)cc1`, the values for the IC50 on Vasopressin V2 receptor and at Vasopressin V1a receptor were 7100 nM and 4300 nM, respectively.

In the case of `Cc1ccc(C(=O)Nc2ccc(C(=O)N3CCCC(N(C)C)c4ccccc43)cc2)cc1` (configuration not stated), the IC50 was 44 nM on Vasopressin V2 receptor and 26000 nM on Vasopressin V1a receptor.

Regarding `Cc1ccccc1C(=O)Nc1ccc(C(=O)N2CCOc3ccccc32)cc1`, the half-maximal inhibitory concentration (IC50) on Vasopressin V2 receptor is 4100 nM; at Vasopressin V1a receptor, 7700 nM.

For `Cc1ccc(C(=O)Nc2ccc(C(=O)N3CCCc4ccccc43)cc2)c(C)c1`, the IC50 worked out at 210 nM at Vasopressin V2 receptor and 3300 nM at Vasopressin V1a receptor.

Turning to `Cc1ccc(C(=O)Nc2ccc(C(=O)N3CCCc4ccccc43)cc2)cc1C`, the results for the IC50 at Vasopressin V2 receptor and on Vasopressin V1a receptor were 1200 nM and over 100000 nM, respectively.

Take `O=C(Nc1ccc(C(=O)N2CCCCc3ccccc32)cc1)c1ccccc1Cl`: the IC50 was determined as 29 nM at Vasopressin V2 receptor and 45 nM on Vasopressin V1a receptor.

`COc1cccc(C(=O)Nc2ccc(C(=O)N3CCCc4ccccc43)cc2)c1`: on Vasopressin V1a receptor, the IC50 came out at 2800 nM. That is a single-digit micromolar value.

With `O=C(Nc1ccc(C(=O)N2CCCc3ccccc32)cc1)c1ccccc1Cl`, the IC50 turned out to be 420 nM at Vasopressin V2 receptor and 1600 nM on Vasopressin V1a receptor.

Take `Cc1ccccc1C(=O)N(C)c1ccc(C(=O)N2CCCC(N(C)C)c3ccccc32)cc1` (configuration not stated): the IC50 at Vasopressin V2 receptor was determined as 1000 nM; on Vasopressin V1a receptor, 19000 nM.

`O=C(Nc1ccc(C(=O)N2CCCc3ccccc32)cc1)c1ccco1`: the IC50 is 6400 nM on Vasopressin V2 receptor and 4000 nM on Vasopressin V1a receptor.

For the compound `O=C(Nc1ccc(C(=O)N2CCCc3ccccc32)cc1)c1cccnc1`, the figures for the IC50 at Vasopressin V2 receptor and at Vasopressin V1a receptor were 7600 nM and 11000 nM, respectively.

On to `O=C(Nc1ccccc1C(=O)N1CCCc2ccccc21)c1ccccc1`, for which the IC50 on Vasopressin V2 receptor came out at 22000 nM; on Vasopressin V1a receptor, 88000 nM.

Regarding `CN(C)C1CCCN(C(=O)c2ccc(NC(=O)c3cc(Cl)cc(Cl)c3)cc2)c2ccccc21` (configuration not stated), the IC50 on Vasopressin V2 receptor was found to be 20 nM; at Vasopressin V1a receptor, 2600 nM.

Turning to `O=C(Nc1ccc(C(=O)N2CCCc3ccccc32)cc1)c1ccc(Cl)cc1`, the results for the IC50 on Vasopressin V2 receptor and on Vasopressin V1a receptor were 1900 nM and 5100 nM, respectively.

For `O=C(Nc1ccc(C(=O)N2CCCc3ccccc32)cc1)c1cc(Cl)cc(Cl)c1`, the IC50 came out at 82 nM on Vasopressin V2 receptor and 9400 nM on Vasopressin V1a receptor.

Take `O=C(Cc1ccccc1)Nc1ccc(C(=O)N2CCCc3ccccc32)cc1`: the IC50 at Vasopressin V2 receptor amounted to 1000 nM; at Vasopressin V1a receptor, 3200 nM.

Compound `O=C(Nc1ccc(C(=O)N2CCCc3ccccc32)cc1)c1cccc(Cl)c1` came in with an IC50 on Vasopressin V1a receptor of 6400 nM.

Turning to `CC(=O)Nc1ccccc1C(=O)Nc1ccc(C(=O)N2CCCC(N(C)C)c3ccccc32)cc1` (configuration not stated), the IC50 is 640 nM at Vasopressin V2 receptor and 16000 nM on Vasopressin V1a receptor.

In the case of `Cc1ccccc1C(=O)Nc1ccc(C(=O)N2CCCc3ccccc32)cc1`, at Vasopressin V1a receptor, the IC50 was found to be 1400 nM.

Consider `O=C(Nc1ccc(C(=O)N2CCCc3ccccc32)cc1)c1ccc([N+](=O)[O-])cc1`, for which the values for the IC50 on Vasopressin V2 receptor and on Vasopressin V1a receptor were 6500 nM and over 100000 nM, respectively.

Consider `Cc1ccccc1C(=O)Nc1ccc(C(=O)N2CCCOc3ccccc32)cc1`, for which the IC50 at Vasopressin V2 receptor is 110 nM; on Vasopressin V1a receptor, 1200 nM.

Take `Cc1ccc(C(=O)Nc2ccc(C(=O)N3CCCc4ccccc43)cc2)cc1`: the IC50 on Vasopressin V2 receptor came to 1400 nM; on Vasopressin V1a receptor it was 10000 nM.

`O=C(Nc1ccccc1)Nc1ccc(C(=O)N2CCCCc3ccccc32)cc1`: the figures for the IC50 at Vasopressin V2 receptor and on Vasopressin V1a receptor were 180 nM and 760 nM, respectively.

As to `O=C(Nc1ccc(C(=O)N2CCCc3ccccc32)cc1)c1ccccc1[N+](=O)[O-]`, the results for the IC50 at Vasopressin V2 receptor and at Vasopressin V1a receptor were 530 nM and 2700 nM, respectively.

The compound `O=C(Nc1ccc(C(=O)N2CCCc3ccccc32)cc1)c1ccccc1` came in with an IC50 at Vasopressin V1a receptor of 1600 nM.

`CCOc1ccc(C(=O)Nc2ccc(C(=O)N3CCCc4ccccc43)cc2)cc1`: the concentration for half-maximal inhibition (IC50) at Vasopressin V2 receptor is over 100000 nM; on Vasopressin V1a receptor, 14000 nM.

Turning to `COc1ccccc1C(=O)Nc1ccc(C(=O)N2CCCC(N(C)C)c3ccccc32)cc1` (configuration not stated), the values for the IC50 on Vasopressin V2 receptor and on Vasopressin V1a receptor were 77 nM and 1000 nM, respectively.

Regarding `Cc1ccccc1C(=O)Nc1ccc(C(=O)N2CCCC(N)c3ccccc32)cc1` (configuration not stated), the figures for the IC50 on Vasopressin V2 receptor and on Vasopressin V1a receptor were 32 nM and 390 nM, respectively.
